In ChEMBL document CHEMBL1123757, “Selective thromboxane synthetase inhibitors and antihypertensive agents. New derivatives of 4-hydrazino-5H-pyridazino[4,5-b]indole, 4-hydrazinopyridazino[4,5-a]indole, and related compounds” (J Med Chem, 1987):
Values belong to the molecule of their own block, whether it stands above or below them.

Columns and labels:
[1] = organism: Homo sapiens; assay: In vitro inhibition of platelet aggregation induced by DD (PRP incubated for 5 minutes at 37 degree C) at 10e-5 M;No significance; assay type: functional
Outline: (§1)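 Human venous blood anticoagulated with 3.8% sodium citrate (1:9). PRP from centrifugation at 800 rpm for 10 min at room temperature. Count adjusted with PPP to […]. Compound in saline with 10% ethylene glycol is added to PRP and incubated at 37 °C before the agonist. Agonists: ADP 2×10^-5 M, AA 0.6 mM, PGH2 2.8 μM, adrenaline 0.6 μM. Born absorbance aggregometry; n = 5.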

[2] = organism: Homo sapiens; assay: In vitro inhibition of platelet aggregation induced by […] (PRP incubated for 5 minutes at 37 degree C) at 5 e-6 M;No significance; assay type: functional
[3] = test system: Rattus norvegicus; assay: Antihypertensive activity in spontaneously hypertensive rats (SHR) measured by percentage fall in arterial pressure (AP) at 25 mg/kg administered intraperitoneally at 3 h;No significance; assay type: functional, organism-based; parameters: dose 25 mg/kg; conditions: Artery
Outline: (§2)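 Unanesthetized Okamoto-strain SHR, male and female, 8 weeks old, 300–350 g, systolic pressure ≥190 mmHg, heart rate 400–650 beats/min; five animals per dose. Given ip at 2.5 mL/kg, dissolved or suspended in normal saline or saline with 0.2% (carboxymethyl)cellulose and 1.0% Tween 80. Tail AP and CR recorded by mechanical transduction at set times; reported as percentage fall from control.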

[4] = test system: Rattus norvegicus; assay: Antihypertensive activity in spontaneously hypertensive rats (SHR) measured by percentage fall in arterial pressure (AP) at 25 mg/kg administered intraperitoneally at 5 h;No significance; assay type: functional, organism-based; parameters: dose 25 mg/kg; conditions: Artery; outline: as §2
[5] = organism: Homo sapiens; assay: In vitro inhibition of platelet aggregation induced by AA (PRP incubated for 60 minutes at 37 degree C) at 10e-5 M;No significance; assay type: functional; outline: as §1
[6] = organism: Homo sapiens; assay: In vitro inhibition of platelet aggregation induced by AA (PRP incubated for 60 minutes at 37 degree C) at 5e-6 M;No significance; assay type: functional; outline: as §1
[7] = organism: Homo sapiens; assay: In vitro inhibition of platelet aggregation induced by ADP-II (PRP incubated for 5 minutes at 37 degree C) at 10e-5 M; assay type: functional; outline: as §1
[8] = organism: Homo sapiens; assay: In vitro inhibition of platelet aggregation induced by ADP-II (PRP incubated for 60 minutes at 37 degree C) at 10e-5 M; assay type: functional; conditions: 1 h; outline: as §1
[9] = test system: Rattus norvegicus; assay: Antihypertensive activity in spontaneously hypertensive rats (SHR) measured by percentage fall in cardiac rhythm (CR) at 25 mg/kg administered intraperitoneally at 24 h; assay type: functional, Heart; conditions: route intraperitoneal; outline: as §2
[10] = test system: Rattus norvegicus; assay: Antihypertensive activity in spontaneously hypertensive rats (SHR) measured by percentage fall in cardiac rhythm (CR) at 25 mg/kg administered intraperitoneally at 3 h; assay type: functional, Heart; conditions: route intraperitoneal; outline: as §2
[11] = test system: Rattus norvegicus; assay: Antihypertensive activity in spontaneously hypertensive rats (SHR) measured by percentage fall in cardiac rhythm (CR) at 25 mg/kg administered intraperitoneally at 5 h; assay type: functional, Heart; conditions: route intraperitoneal
Outline: (§3)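 Conscious SHR (Okamoto strain), 8 weeks old, male and female, 300–350 g, systolic BP ≥190 mmHg, CR 400–650 beats/min. Given ip or po at 2.5 mL/kg in normal saline or saline with 0.2% (carboxymethyl)cellulose and 1.0% Tween 80. Tail AP and CR recorded by mechanical transduction at 1, 3, 5 and 24 h, five animals per dose. Effect expressed as % fall versus control.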

[12] = test system: Rattus norvegicus; assay: Antihypertensive activity in spontaneously hypertensive rats (SHR) measured by percentage fall in arterial pressure (AP) at 25 mg/kg administered intraperitoneally at 24 h;No significance; assay type: functional, organism-based; parameters: dose 25 mg/kg; conditions: Artery; outline: as §2
[13] = test system: Rattus norvegicus; assay: Antihypertensive activity in spontaneously hypertensive rats (SHR) measured by percentage fall in arterial pressure (AP) at 25 mg/kg administered perorally at 24 h;No significance; assay type: functional, organism-based; parameters: dose 25 mg/kg; conditions: Artery
Outline: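 Oral dosing at 2.5 mL/kg to unanesthetized male and female Okamoto-strain SHR (8 weeks old, 300–350 g, systolic pressure ≥190 mmHg, heart rate 400–650 beats/min), five per dose. Vehicle was normal saline or saline with 0.2% (carboxymethyl)cellulose and 1.0% Tween 80. AP measured on the tail by mechanical transduction at set times; expressed as percentage fall from control.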

[14] = test system: Rattus norvegicus; assay: Antihypertensive activity in spontaneously hypertensive rats (SHR) measured by percentage fall in arterial pressure (AP) at 1 mg/kg administered intraperitoneally at 1 h;No significance; assay type: functional, organism-based; parameters: dose 1 mg/kg; conditions: Artery; outline: as §2
[15] = test system: Rattus norvegicus; assay: Antihypertensive activity in spontaneously hypertensive rats (SHR) measured by percentage fall in cardiac rhythm (CR) at 25 mg/kg administered perorally at 24 h;No significance; assay type: functional, organism-based; parameters: dose 25 mg/kg; conditions: Heart; outline: as §3
[16] = test system: Rattus norvegicus; assay: Percent fall in systolic blood pressure, directly measured on carotid (iv on the jugular vein) of spontaneously after 180 minutes; No significance; assay type: functional, organism-based; conditions: Artery
Outline: (§4)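 Anesthetized (sodium pentobarbital, 70 mg/kg) male and female Okamoto SHR, 8 weeks old, 300–350 g. Given iv into the jugular vein in normal saline. Arterial pressure and cardiac rhythm are recorded directly from the carotid by polygraph at set times after dosing. Each is expressed as percent change from the pre-dose control value.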

[17] = test system: Rattus norvegicus; assay: Percent fall in systolic blood pressure, directly measured on carotid (iv on the jugular vein) of spontaneously hypertensive rats at 1 mg/kg after 240 minutes; No significance; assay type: functional, organism-based; parameters: dose 1 mg/kg; conditions: Artery; outline: as §4
[18] = test system: Rattus norvegicus; assay: Antihypertensive activity in spontaneously hypertensive rats (SHR) measured by percentage fall in arterial pressure (AP) at 1 mg/kg administered intraperitoneally at 5 h;No significance; assay type: functional, organism-based; parameters: dose 1 mg/kg; conditions: Artery; outline: as §2
[19] = test system: Cavia porcellus; assay: Effect on thromboxane synthetase activity on ex vivo platelet aggregation induced by PGE-2 at 100 mg/kg expressed as percent increase; assay type: functional
Outline: (§5)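 Fasted male or female guinea pigs (250–300 g, five per group) dosed orally in normal saline or saline with 0.2% (carboxymethyl)cellulose/1.0% Tween 80; controls given vehicle. Under ether, cardiac blood collected into 3.8% citrate. PRP adjusted to […] and aggregation induced by ADP (second wave) or AA, read by absorbance aggregometry. PGE2 and TXB2 measured by RIA.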

[20] = test system: Cavia porcellus; assay: Effect on thromboxane synthetase activity on ex vivo platelet aggregation induced by TXB2 at 100 mg/kg expressed as percent increase; assay type: functional; outline: as §5
[21] = Effect on thromboxane synthetase activity on in vitro platelet aggregation induced by AA at 10e -5 M expressed as percent increase in PGE-2; assay type: functional, Homo sapiens
Outline: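 Human citrated PRP adjusted to 200 000 […], compound at 10^-5 M final in saline/10% ethylene glycol, incubated at 37 °C. Aggregation induced with arachidonic acid 0.6 mM and read by Born absorbance aggregometry. PGE2 and TXB2 in the aggregated samples measured by radioimmunoassay. n = 5.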

[22] = test system: Cavia porcellus; assay: Ex vivo inhibition of platelet aggregation induced by AA at 100 mg/kg; assay type: functional; outline: as §5
[23] = test system: Cavia porcellus; assay: Ex vivo inhibition of platelet aggregation induced by ADP-II at 100 mg/kg; assay type: functional; outline: as §5
[24] = test system: Rattus norvegicus; assay: Antihypertensive activity in spontaneously hypertensive rats (SHR) measured by percentage fall in cardiac rhythm (CR) at 50 mg/kg administered intraperitoneally at 24 h; assay type: functional, Heart; conditions: route intraperitoneal; outline: as §3
[25] = test system: Rattus norvegicus; assay: Antihypertensive activity in spontaneously hypertensive rats (SHR) measured by percentage fall in cardiac rhythm (CR) at 50 mg/kg administered intraperitoneally at 3 h; assay type: functional, Heart; conditions: route intraperitoneal; outline: as §3
[26] = test system: Rattus norvegicus; assay: Antihypertensive activity in spontaneously hypertensive rats (SHR) measured by percentage fall in cardiac rhythm (CR) at 50 mg/kg administered intraperitoneally at 5 h; assay type: functional, Heart; conditions: route intraperitoneal; outline: as §3
[27] = organism: Homo sapiens; assay: In vitro inhibition of platelet aggregation induced by ADP-II (PRP incubated for 5 minutes at 37 degree C) at 10e-6 M; assay type: functional; outline: as §1
[28] = organism: Homo sapiens; assay: In vitro inhibition of platelet aggregation induced by ADP-II (PRP incubated for 60 minutes at 37 degree C) at 5e-6 M; assay type: functional; outline: as §1
[29] = organism: Homo sapiens; assay: In vitro inhibition of platelet aggregation induced by DD (PRP incubated for 5 minutes at 37 degree C) at 10e-5 M; assay type: functional; outline: as §1
[30] = organism: Homo sapiens; assay: In vitro inhibition of platelet aggregation induced by PGH-2 (PRP incubated for 60 minutes at 37 degree C) at 10e-5 M; assay type: functional; conditions: 1 h; outline: as §1
[31] = test system: Rattus norvegicus; assay: Antihypertensive activity in spontaneously hypertensive rats (SHR) measured by percentage fall in arterial pressure (AP) at 50 mg/kg administered intraperitoneally at 24 h; assay type: functional, Artery; conditions: route intraperitoneal; outline: as §2
[32] = test system: Rattus norvegicus; assay: Antihypertensive activity in spontaneously hypertensive rats (SHR) measured by percentage fall in arterial pressure (AP) at 50 mg/kg administered intraperitoneally at 3 h; assay type: functional, Artery; conditions: route intraperitoneal; outline: as §2
[33] = test system: Rattus norvegicus; assay: Antihypertensive activity in spontaneously hypertensive rats (SHR) measured by percentage fall in arterial pressure (AP) at 50 mg/kg administered intraperitoneally at 5 h; assay type: functional, Artery; conditions: route intraperitoneal; outline: as §2
[34] = organism: Homo sapiens; assay: Inhibition of platelet aggregation induced by AA (PRP incubated for 60 minutes at 37 degree C) at 10e-5 M; assay type: functional; conditions: 1 h; outline: as §1
[35] = target: T1, Thromboxane-A synthase (Homo sapiens) (UniProt P24557); assay: Effect on thromboxane synthetase activity on in vitro platelet aggregation induced by AA at 10e -5 M expressed as percent inhibition of TXB2
T1 sequence (whole entry): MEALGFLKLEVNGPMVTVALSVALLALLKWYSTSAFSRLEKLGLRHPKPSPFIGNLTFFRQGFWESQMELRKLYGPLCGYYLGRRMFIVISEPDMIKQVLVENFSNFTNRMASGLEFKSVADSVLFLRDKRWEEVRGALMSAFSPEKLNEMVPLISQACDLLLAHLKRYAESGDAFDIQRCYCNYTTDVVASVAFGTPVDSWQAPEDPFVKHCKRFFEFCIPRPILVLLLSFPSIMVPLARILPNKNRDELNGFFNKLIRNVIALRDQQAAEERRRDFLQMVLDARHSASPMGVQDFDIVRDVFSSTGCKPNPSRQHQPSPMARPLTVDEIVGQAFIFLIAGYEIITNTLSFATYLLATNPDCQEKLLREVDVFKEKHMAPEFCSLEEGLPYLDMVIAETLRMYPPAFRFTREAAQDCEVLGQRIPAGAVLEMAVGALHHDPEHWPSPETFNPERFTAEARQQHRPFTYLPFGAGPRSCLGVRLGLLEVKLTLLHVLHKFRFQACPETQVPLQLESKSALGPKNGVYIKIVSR

SMILES: Oc1ccc2[nH]c3c(O)nncc3c2c1
inhibition [1]: No significant values
inhibition [2]: No significant values
Decrease in AP [3]: No significant values
Decrease in AP [4]: No significant values
inhibition [5]: No significant values
inhibition [6]: No significant values
inhibition at 10 µM [7]: 87%
inhibition at 10 µM [8]: 100%
Decrease in CR [9]: -8%
Decrease in CR [10]: -11%
Decrease in CR [11]: -7%
Decrease in AP [12]: No significant values

SMILES: NNc1[nH]ncc2c3cc(O)ccc3nc1-2
Decrease in AP [13]: No significant values
Decrease in AP [14]: No significant values
Decrease in CR [15]: No significant values
Decrease in blood pressure [16]: No significant values
Decrease in blood pressure [17]: No significant values
Decrease in AP [18]: No significant values

Inhibition % [35]: 50%
SMILES: Oc1[nH]ncc2c3cc(OCc4ccccc4)ccc3nc1-2
Increase [19]: 30%
inhibition in vivo at 100 mg/kg [20]: 50%
Increase [21]: 270%
inhibition in vivo at 100 mg/kg [22]: 100%
inhibition in vivo at 100 mg/kg [23]: 100%
Decrease in CR [24]: 9%
Decrease in CR [25]: 10%
Decrease in CR [26]: 15%
inhibition [6]: No significant values
inhibition at 10 µM [7]: 60%
inhibition at 1 µM [27]: 40%
inhibition at 10 µM [8]: 100%
Inhibition [28]: 80%
inhibition at 10 µM [29]: 100%
inhibition at 10 µM [30]: 100%
Decrease in AP [31]: 7%
Decrease in AP [32]: 12%
Decrease in AP [33]: 13%
inhibition at 10 µM [34]: 100%
